# Results reported in the array DNA melting data of Ke et al. (doi:10.1101/2024.01.08.574731).
# Experiments:
# [1] = melting temperature; fluorescence melt of hairpins on a sequencing array, two-state fit, raised by 9.35 °C to match UV melts; settings: sodium 0.088 M
# How it was run: (§1)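 Folding enthalpy and melting temperature come from bootstrapped two-state fits to Cy3 fluorescence of library hairpins carrying annealed Cy3 and quencher oligos on a sequenced MiSeq flow cell. Imaging was done in 50 mM Na-HEPES pH 8.0, 25 mM NaCl, stepping by 2.5 °C up to 60 °C, and signals were normalised to pre-quench Cy3 and to control constructs. Results of four replicates were combined by inverse variance, and fitted temperatures were raised by 9.35 °C to match UV melts.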
# [2] = folding enthalpy; higher = less favourable; fluorescence melt of hairpins on a sequencing array, two-state fit; settings: sodium 0.088 M
# How it was run: as §1
Sequence,Tm [1] [°C],folding enthalpy [2] [kcal/mol]
GCGCGGCGAAAGCAGAGC ((.(.((....)).).)),63.8,-25.1
GCGACGCGAAAGCCACGC (((..((....))..))),48.7,-17.7
GGTAAGGGAAACCTCACC (((.(((....))).))),34.7,-21.9
GCGATCCTCGC ((((...)))),50.3,-20.9
GCTGCCGAAAGGCAAAGC ((((((....)))..))),57.1,-14.8
GCACAGCGAAAGCGGCGC ((.(.((....)).).)),63.7,-28.6
GCACGGGGAAACTCGTGC (((((.(....).))))),60.5,-45.9
GATCGCACATGCGATC ((((((....)))))),68.3,-39.8
GATCAGCCCGCTGATC ((((((....)))))),58.3,-47.1
GTAGGTGGAAACGCCTAC (((((.(....).))))),51.9,-32.8
GTGATCGAAAGATCACAC ((((((....)))..))),67.3,-14.1
GGAGCAGGAAACTGCTTC (.(((((....))))).),51.7,-26.4
GGGTACGAAAGTAGGCCC ((((((....)))..))),38.6,-20.1
GCACCGCGAAAGCCTTGC (((..((....))..))),37,-14.8
GATCTTGGAAACAAGACC (.(((((....))))).),35.2,-17.4
GCATAGCGAAAGCTACGC ((.((((....)))).)),52.9,-20.3
GATCCGTTCCGGATC ((((((...)))))),59.2,-46
GCCCTGCGAAAGCTCGGC (((..((....))..))),46.9,-19.3
GGATACGAAAGTATCC ((((((....)))))),66,-39.1
GCTGGGACGAAAGTCAGC (((..(((....)))))),46.3,-19.3
GCATGACGAAAGTCTTGC (((.(((....))).))),57.5,-38.3
GCCCGCGGAAACGCAGGC (((.(((....))).))),62.4,-32.4
CTCTGGAAACAGAG (((((....))))),46.4,-19.9

Sequence,Tm [1] [°C],folding enthalpy [2] [kcal/mol]
GAAAACCGAAAGGTTTC (((.(((....)))))),44.2,-15.9
GATCGGGGAAACCTGGTC ((.(.((....)).).)),36.3,-22.6
GTGGGACGAAAGTCGCAC (((.(((....))).))),66.3,-38.6
GAATTCCGAAAGGAGTTC (((.(((....))).))),49,-33.6
GGAGACGAAAGTCAATCC ((((((....)))..))),31,-15.1
GCATCACGAAAGTGTTGC (((.(((....))).))),55,-44
GCCGTTCCGAAAGGAGGC (((..(((....)))))),50.7,-24.4
GGTAGCTCGAAAGAGACC (((..(((....)))))),28.3,-11.7
GACGATGGAAACATCGTC (((((((....))))))),67.9,-41.7
GATCTACTGATAGATC ((((((....)))))),39.3,-28.8
CGCGGAACTTCCGCG ((((((...)))))),61.3,-37.8
GATCCCTCTGGGGATC ((((((....)))))),61.5,-39.1
GGGTCTGGAAACAGGCCC (((.(((....))).))),59.8,-46.8
GATCCATTATGGATC ((((((...)))))),52.7,-35.9
GATCAGTGCACTGATC ((((((....)))))),56.3,-58.7
GTCCTGTCGAAAGACGAC (((..(((....)))))),34.1,-11.2
GATCACCCGTGTGATC ((((((....)))))),55.5,-47.7
GCGGGCATCCGC ((((....)))),67,-24.5
GTAGATCGAAAGATGTAC (((.(((....))).))),42.6,-31.6
GTCAGCGAAAGCTACGAC ((((((....)))..))),41,-16.8
GTCCAGGGAAACTTGGGC (.(((.(....).))).),34.7,-29
GGCTGCGAAAGCACCGCC ((((((....)))..))),54.1,-20.7
GGAGATACGAAAGTATCC (((..(((....)))))),40.9,-12.7
